Results from PMC2674521 (Journal of pharmaceutical sciences, 2009).
Values joined by “and” are separate entries in the source; they are usually repeats but may differ in a detail not shown here. Equal entries are not always repeated. Where two headings read alike, the source gives them in different places. Blank lines part the entries; values can stand above or below the compound they belong to.

How the values were obtained:
HSA = conditions: cited from earlier work
[1] = no reference given; cited from earlier work
[2] = target: T1, canine serum albumin (CSA) (Canis lupus familiaris, UniProt P49822); conditions: no competing drug; cited from earlier work
T1 sequence (P49822 25-608): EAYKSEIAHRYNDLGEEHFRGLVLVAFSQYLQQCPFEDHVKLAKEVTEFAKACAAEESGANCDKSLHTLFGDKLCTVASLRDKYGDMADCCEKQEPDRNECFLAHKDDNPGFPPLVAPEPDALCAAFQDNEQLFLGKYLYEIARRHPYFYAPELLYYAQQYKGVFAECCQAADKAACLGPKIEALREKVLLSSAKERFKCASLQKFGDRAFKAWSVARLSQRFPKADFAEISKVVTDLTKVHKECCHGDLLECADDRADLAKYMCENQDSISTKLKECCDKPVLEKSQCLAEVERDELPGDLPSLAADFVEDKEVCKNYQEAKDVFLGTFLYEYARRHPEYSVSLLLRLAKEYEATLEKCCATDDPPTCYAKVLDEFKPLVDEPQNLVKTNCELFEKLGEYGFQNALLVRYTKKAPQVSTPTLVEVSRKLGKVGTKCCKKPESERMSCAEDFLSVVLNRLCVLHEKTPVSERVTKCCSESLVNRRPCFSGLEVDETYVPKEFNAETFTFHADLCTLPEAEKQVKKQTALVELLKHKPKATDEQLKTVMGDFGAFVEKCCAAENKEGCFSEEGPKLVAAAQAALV

[3] = target: T2, human serum albumin (HSA) (Homo sapiens, UniProt P02768); type: in vitro ADME; conditions: for increase in free radiopharmaceutical level: 8:1 warfarin:HSA mole ratio vs drug-free; for Unbound [^64Cu]Cu-PTSM: HSA; for % Free [^64Cu]Cu-PTSM: 49°C, 2.5% v/v ethanol
T2 sequence (P02768 25-609): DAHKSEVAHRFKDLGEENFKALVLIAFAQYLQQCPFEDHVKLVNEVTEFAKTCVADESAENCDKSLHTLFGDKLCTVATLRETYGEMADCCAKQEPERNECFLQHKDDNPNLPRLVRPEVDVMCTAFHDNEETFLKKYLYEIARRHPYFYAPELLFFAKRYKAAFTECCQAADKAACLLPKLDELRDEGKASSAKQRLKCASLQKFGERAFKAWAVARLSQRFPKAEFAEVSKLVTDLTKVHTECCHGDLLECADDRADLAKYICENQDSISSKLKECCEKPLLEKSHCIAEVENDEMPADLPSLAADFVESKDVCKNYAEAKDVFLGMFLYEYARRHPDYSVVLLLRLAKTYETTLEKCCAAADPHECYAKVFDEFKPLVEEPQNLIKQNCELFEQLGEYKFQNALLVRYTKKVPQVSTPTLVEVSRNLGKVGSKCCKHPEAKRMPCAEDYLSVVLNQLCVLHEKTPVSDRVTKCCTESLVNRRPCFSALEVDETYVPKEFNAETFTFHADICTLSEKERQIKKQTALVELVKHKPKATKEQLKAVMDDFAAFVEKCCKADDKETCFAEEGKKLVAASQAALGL
Outline: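 HSA (globulin-free, ≥99.5% fatty acid free) reconstituted in 0.9% saline at 0.66 mM. 100 µL of drug in saline (3.3–53 mM, pH 7) or saline alone (drug-free control) added to 1.0 mL, giving 40 mg/mL HSA at 0.5:1–8:1 drug:HSA. 2–8 µCi 64Cu tracer added and vortexed. Triplicate aliquots ultrafiltered (30,000 Da NMWL) within 5 min, 64Cu gamma-counted.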

rat serum [4] = type: in vitro ADME
[5] = ref 37, 38; cited from earlier work
[6] = target: T2, human serum albumin (HSA); conditions: cited from earlier work; for % bound to HSA: 40 mg/mL HSA solution
rat serum [7] = target: rat serum (Rattus norvegicus, UniProt P02770); conditions: RSA solution; cited from earlier work
Chain of rat serum (Rattus norvegicus, UniProt P02770) (P02770 25-608): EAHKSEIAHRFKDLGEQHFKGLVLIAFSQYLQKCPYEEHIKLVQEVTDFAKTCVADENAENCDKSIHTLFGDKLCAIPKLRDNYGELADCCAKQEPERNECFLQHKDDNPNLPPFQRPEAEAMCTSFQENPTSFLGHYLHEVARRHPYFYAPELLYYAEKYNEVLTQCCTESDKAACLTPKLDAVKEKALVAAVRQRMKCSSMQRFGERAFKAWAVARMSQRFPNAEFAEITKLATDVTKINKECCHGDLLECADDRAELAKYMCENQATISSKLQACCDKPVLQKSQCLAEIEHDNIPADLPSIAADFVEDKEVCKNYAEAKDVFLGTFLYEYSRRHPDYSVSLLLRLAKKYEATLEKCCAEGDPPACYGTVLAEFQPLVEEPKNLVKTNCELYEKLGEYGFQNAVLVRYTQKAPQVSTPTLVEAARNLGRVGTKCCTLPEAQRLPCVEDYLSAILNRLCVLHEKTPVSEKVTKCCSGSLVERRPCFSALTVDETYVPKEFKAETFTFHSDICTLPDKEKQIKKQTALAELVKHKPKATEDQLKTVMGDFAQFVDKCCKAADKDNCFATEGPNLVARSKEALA

[8] = target: T1, canine serum albumin (CSA); type: in vitro ADME; conditions: for Unbound level: CSA solutions containing warfarin; for Free tracer: CSA solutions with added ibuprofen
[9] = Ultrafiltration of [^64Cu]Cu-PTSM in protein-free saline
Outline: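 Membrane-integrity control without protein: 25 µL ethanol (2.5% v/v) added to 1.0 mL saline containing [64Cu]Cu-PTSM, compared with saline alone. Ultrafiltered through 30,000 Da NMWL membranes, n = 5 per group. % free tracer from 64Cu gamma counts of measured ultrafiltrate and starting-solution volumes.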

RSA = conditions: ref 46; cited from earlier work
[10] = HSA solutions with even high concentrations of L-tryptophan
[11] = drug-free HSA control (drug:HSA mole ratio 0), 40 mg/mL HSA
[12] = ibuprofen:HSA mole ratio 0.5, 40 mg/mL HSA
[13] = ibuprofen:HSA mole ratio 1, 40 mg/mL HSA
[14] = ibuprofen:HSA mole ratio 2, 40 mg/mL HSA
[15] = ibuprofen:HSA mole ratio 4, 40 mg/mL HSA
[16] = ibuprofen:HSA mole ratio 8, 40 mg/mL HSA
[17] = ibuprofen:HSA mole ratios up to 4:1
[18] = warfarin:HSA mole ratio 0.5, 40 mg/mL HSA
[19] = warfarin:HSA mole ratio 1, 40 mg/mL HSA
[20] = warfarin:HSA mole ratio 2, 40 mg/mL HSA
[21] = warfarin:HSA mole ratio 4, 40 mg/mL HSA
[22] = warfarin:HSA mole ratio 8, 40 mg/mL HSA

Compound: N[C@@H](Cc1c[nH]c2ccccc12)C(=O)O [L-tryptophan]
affinity (Ka) for the IIIA site of HSA (HSA; ref 29-31): 10000 M⁻¹

Compound: CC1(C)S[C@@H]2[C@H](NC(=O)Cc3ccccc3)C(=O)N2[C@H]1C(=O)O [Benzylpenicillin]
extent of protein binding in human plasma [1]: 50% | affinity constant for the IIA site of HSA (HSA; ref 10): 1200 M⁻¹ | affinity (Ka) for the IIA site of HSA (HSA; ref 40-42): 1200 M⁻¹ | affinity for site IIA of HSA (Ka) (HSA; reference not given): 1200 M⁻¹

Compound: Cn1nnnc1SCC1=C(C(=O)O)N2C(=O)[C@@H](NC(=O)[C@H](O)c3ccccc3)[C@H]2SC1 [Cephmandole]
binding to HSA (Ka) (HSA; ref 32): 1200 M⁻¹

effect of fatty acid addition on HSA binding ([3]; 1:1 fatty acid:HSA ratios (capric, myristic, palmitic, oleic)): little effect | level of free [^64Cu]Cu-PTSM relative to fatty acid-free ([3]; 6:1 fatty acid:HSA mole ratios (capric, myristic, palmitic, oleic)): approximately doubled | increase in free radiopharmaceutical level [3]: 300–500% | displacement from HSA [3, 10]: not observed | % free ([3]; HSA with highest concentration of tryptophan, 4.8 mM (1.0 mg/mL)): 3.2 ± 0.1% | Unbound [^64Cu]Cu-PTSM ([3]; incubated at 49°C for 30 min): 3.8 ± 0.2% | Unbound [^64Cu]Cu-PTSM ([3]; room temperature control solutions): 4.2 ± 0.6% | % Free (corrected) ([3]; benzylpenicillin:HSA mole ratio 0.5, 40 mg/mL HSA): 3.8 ± 0.1% | % Free (corrected) ([3]; benzylpenicillin:HSA mole ratio 1, 40 mg/mL HSA): 3.5 ± 0.1% | % Free (corrected) ([3]; benzylpenicillin:HSA mole ratio 2, 40 mg/mL HSA): 3.3 ± 0.2% | % Free (corrected) ([3]; benzylpenicillin:HSA mole ratio 4, 40 mg/mL HSA): 3.4 ± 0.1% | % Free (corrected) ([3]; benzylpenicillin:HSA mole ratio 8, 40 mg/mL HSA): 3.3 ± 0.1% | % Free [^64Cu]Cu-PTSM ([3]; capric acid:HSA 1:1, 40 mg/mL HSA): 7.5 ± 0.3 (4) % | % Free [^64Cu]Cu-PTSM ([3]; capric acid:HSA 6:1, 40 mg/mL HSA): 12.6 ± 3.5 (5) % | displacement from HSA ([3]; cephmandole, drug:HSA mole ratios up to 4:1): not displaced | % Free (corrected) ([3]; cephmandole:HSA mole ratio 0.5, 40 mg/mL HSA): 3.5 ± 0.1% | % Free (corrected) ([3]; cephmandole:HSA mole ratio 1, 40 mg/mL HSA): 3.2 ± 0.2% | % Free (corrected) ([3]; cephmandole:HSA mole ratio 2, 40 mg/mL HSA): 3.5 ± 0.1% | % Free (corrected) ([3]; cephmandole:HSA mole ratio 4, 40 mg/mL HSA): 4.2 ± 0.2% | % Free (corrected) [3, 11]: 4.0 ± 0.1% and 4.0% and 4.0 ± 0.4% | increase in free [^64Cu]Cu-PTSM in solution ([3]; furosemide:HSA 8:1 mole ratio vs drug-free): > 700% | % Free (corrected) ([3]; furosemide:HSA mole ratio 1, 40 mg/mL HSA): 8.4 ± 0.2% | % Free (corrected) [3, 12]: 3.4 ± 0.1% | % Free (corrected) [3, 13]: 3.4 ± 0.3% | % Free (corrected) [3, 14]: 3.2 ± 0.5% | % Free (corrected) [3, 15]: 4.8 ± 0.2% | % Free (corrected) [3, 16]: 10.1 ± 0.6% | displacement from HSA [3, 17]: no displacement | % Free [^64Cu]Cu-PTSM ([3]; myristic acid:HSA 1:1, 40 mg/mL HSA): 6.8 ± 0.3 (4) % | % Free [^64Cu]Cu-PTSM ([3]; myristic acid:HSA 6:1, 40 mg/mL HSA): 14.6 ± 0.8 (5) % | % Free [^64Cu]Cu-PTSM ([3]; oleic acid:HSA 1:1, 40 mg/mL HSA): 6.0 ± 0.3 (4) % | % Free [^64Cu]Cu-PTSM ([3]; oleic acid:HSA 6:1, 40 mg/mL HSA): 12.7 ± 0.7 (4) % | % Free [^64Cu]Cu-PTSM ([3]; palmitic acid:HSA 1:1, 40 mg/mL HSA): 5.6 ± 0.2 (3) % | % Free [^64Cu]Cu-PTSM ([3]; palmitic acid:HSA 6:1, 40 mg/mL HSA): 9.6 ± 0.3 (4) % | % Free (corrected) ([3]; phenylbutazone:HSA mole ratio 1, 40 mg/mL HSA): 7.1 ± 0.1% | % Free (corrected) ([3]; phenylbutazone:HSA mole ratio 8, 40 mg/mL HSA): 28.7 ± 0.8% | % Free (corrected) [3, 18]: 4.6 ± 0.1% | % Free (corrected) [3, 19]: 5.8 ± 0.7% | % Free (corrected) [3, 20]: 7.7 ± 0.8% | % Free (corrected) [3, 21]: 14.8 ± 0.3% | % Free (corrected) [3, 22]: 20.1 ± 1.5% | % Free [^64Cu]Cu-PTSM (rat serum [4]; drug:RSA mole ratio 0): 14.7 ± 1.2% | % Free [^64Cu]Cu-PTSM (rat serum [4]; furosemide:RSA mole ratio 1): 20.2 ± 0.7% | % Free [^64Cu]Cu-PTSM (rat serum [4]; furosemide:RSA mole ratio 8): 28.6 ± 0.6% | % Free [^64Cu]Cu-PTSM (rat serum [4]; phenylbutazone:RSA mole ratio 1): 18.6 ± 0.4% | % Free [^64Cu]Cu-PTSM (rat serum [4]; phenylbutazone:RSA mole ratio 8): 20.6 ± 0.4% | % Free [^64Cu]Cu-PTSM (rat serum [4]; warfarin:RSA mole ratio 1): 19.8 ± 0.5% | % Free [^64Cu]Cu-PTSM (rat serum [4]; warfarin:RSA mole ratio 8): 24.1 ± 0.5% | free fraction ([8]; 40 mg/mL CSA, 8:1 mole ratio of warfarin (first value)): 36.1 ± 2.8% | Free tracer (% free) ([9]; saline + 2.5% v/v ethanol): 68.0 ± 2.3% | Free tracer (% free) ([9]; saline control): 67.2 ± 0.7%
Compound: CN=C([S-])N/N=C/C(C)=N/NC([S-])=NC.[Cu+2] [[^64Cu]Cu-PTSM, pyruvaldehyde bis(N^4-methylthiosemicarbazonato)copper(II)]
% free in canine serum albumin (CSA) solutions [2]: approximately 42% | log P [5]: 1.9 | % bound to HSA [6]: approx. 95% | % free ([6]; HSA solution): 4.3 ± 0.2% | % free (rat serum [7]): 14.1 ± 0.3%

Compound: NS(=O)(=O)c1cc(C(=O)O)c(NCc2ccco2)cc1Cl [Furosemide]
binding to RSA (RSA): ≤ 99.1%

Compound: C=CC1=C(C)/C(=C/c2[nH]c(Cc3[nH]c(/C=C4\NC(=O)C(C)=C4C=C)c(C)c3CCC(=O)O)c(CCC(=O)O)c2C)NC1=O [bilirubin]
association with HSA (Ka) (HSA; site believed distinct from the IIA and IIIA drug sites, no reference given): 9.5e+07 M⁻¹

Compound: CC(C)Cc1ccc(C(C)C(=O)O)cc1 (stereo not shown) [Ibuprofen]
affinity (Ka) for the IIIA site of HSA (HSA; ref 10): 2.7e+06 M⁻¹ | affinity for the IIIA site of HSA (Ka) (HSA; reference not given): 2.7e+06 M⁻¹

increase in free radiopharmaceutical level [3]: 300–500% | displacement from HSA [3, 10]: not observed | % Free (corrected) [3, 11]: 5.9 ± 0.4% | % Free (corrected) [3, 12]: 7.1 ± 0.6% | % Free (corrected) [3, 13]: 7.5 ± 0.8% | % Free (corrected) [3, 14]: 8.2 ± 1.1% | % Free (corrected) [3, 15]: 7.3 ± 0.8% | % Free (corrected) [3, 16]: 10.5 ± 1.1% | displacement from HSA [3, 17]: no displacement | % Free (corrected) [3, 18]: 7.3 ± 0.2% | % Free (corrected) [3, 19]: 9.4 ± 0.8% | % Free (corrected) [3, 20]: 12.4 ± 0.9% | % Free (corrected) [3, 21]: 14.5 ± 0.6% | % Free (corrected) [3, 22]: 19.0 ± 1.7% | Unbound level [8]: 37.0% | Free tracer [8]: 43.8%
Compound: CN=C([S-])N/N=C(C)/C(C)=N/NC([S-])=NC.[Cu+2] [[^64Cu]Cu-ATSM, diacetyl bis(N^4-methylthiosemicarbazonato)copper(II)]
% bound to HSA [6]: approx. 95%

% Free (corrected) [3, 11]: 40.6 ± 1.1% | % Free (corrected) [3, 12]: 43.9 ± 2.2% | % Free (corrected) [3, 13]: 42.1 ± 2.7% | % Free (corrected) [3, 14]: 45.8 ± 2.6% | % Free (corrected) [3, 15]: 43.6 ± 3.1% | % Free (corrected) [3, 16]: 49.6 ± 1.2% | interaction with HSA on addition of site IIA or IIIA drugs ([3]; warfarin, ibuprofen up to 8:1): unaffected | % Free (corrected) [3, 18]: 42.8 ± 1.6% | % Free (corrected) [3, 19]: 44.2 ± 1.2% | % Free (corrected) [3, 20]: 45.2 ± 1.3% | % Free (corrected) [3, 21]: 42.8 ± 3.4% | % Free (corrected) [3, 22]: 44.7 ± 2.7% | Unbound level [8]: 40.4% | Free tracer [8]: 39.5%
Compound: ethylglyoxal bis(thiosemicarbazonato)copper(II) [[^64Cu]Cu-ETS]

Compound: CC(=O)CC(c1ccccc1)c1c(O)c2ccccc2oc1=O (stereo not shown) [Warfarin]
affinity for HSA (Ka) (HSA; ref 45): 340000 M⁻¹ | affinity for HSA (Ka) (HSA; ref 47): 340000 M⁻¹ | affinity for HSA (Ka) (HSA; reference not given): 340000 M⁻¹
